Laboratory results from ChEMBL document CHEMBL4513216, “Probing the Open Global Health Chemical Diversity Library for Multistage-Active Starting Points for Next-Generation Antimalarials” (ACS Infect Dis, 2020).

Experiment: Toxicity liver stage against HepG2, at 10uM
Type: cell-based
Parameters: test concentration 10 uM, cell line HepG2-A16-CD81EGFP
Conditions: human, HepG2-A16-CD81EGFP cells; read-out: INHIBITION
Method in brief: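 Uninfected HepG2-A16-CD81EGFP cells, 3 × 10^3 per well, 1536-well, plated on prespotted compound at 10 μM final, parasite-free screening media added to match infected plates; puromycin 10 μM positive, DMSO 0.5% negative; run in parallel with 48 h PbLuc assay at 37 °C, 5% CO2; viability by CellTiter-Glo luminescence, normalized to controls.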

Compound | cytotoxicity at 10 µM [%]
c1ccc2c(Cc3nnc([C@H]4CCN(C5CCC5)C4)o3)c[nH]c2c1 | -0.0653
COc1cccc(CN2CCN3C(=O)NC[C@H]3C2)n1 | -1.45
CCCc1nnc(SCc2cc(=O)n3c4c(sc3n2)CCCC4)[nH]1 | -1.05
Cn1ccc2cc(C(=O)N3CC[C@@]4(O)CCCC[C@H]4C3)ccc21 | -46.8
CC(C)CNc1c(NCc2ccco2)c(=O)c1=O | -10.6
Cc1nc2sc(C(=O)N3CCNC(=O)C3)c(C)c2c(=O)[nH]1 | 4.13
CC(=O)Nc1ccc(SCC(=O)NCC2CCCO2)nn1 (stereo not given) | -16.7
O=C(Nc1cccs1)N1CC(c2nc(C3CC3)no2)C1 | -0.921
CC(=O)N1CCC2(CCCN(C(=O)CCN3CCCCC3)C2)C1 (stereo not given) | 0.906
Cc1cccc(N2CC3(CCN(S(=O)(=O)c4cccs4)C3)CC2=O)c1 (stereo not given) | -1.21
Cc1noc(C2CCC3(CCN(C(=O)c4cnccn4)CC3)O2)n1 (stereo not given) | 7.19
COCC(=O)N1CCC2(COCc3c(C)nc(N(C)C)nc32)C1 (stereo not given) | 9.09
O=C(NCC1CCCO1)c1nc2c(s1)CCCN2c1ncccn1 (stereo not given) | -5.17
Cc1cccc(CN2C[C@@H]3CN(C(=O)c4conc4C)C[C@@H]3C2=O)c1 | 2.66
CCc1c(C(=O)O)nnn1-c1cc(C)cc(C)c1 | -6.69
O=C(NCCN1CCOCC1)c1cc(-c2ccc3c(c2)CCO3)n[nH]1 | -2.95
O=C(c1cnn2c1OCCC2)N1CCN(C/C=C/c2ccccc2)CC1 | 9.28
O=C(CC1CCCC1)NCCn1ccc(-c2ccccn2)n1 | 5.5
CCN1C(=O)CCCC12CCCN(C(=O)c1conc1C)C2 (stereo not given) | 4.57
O=C(c1cccs1)N1C[C@H]2CC[C@@]3(N=C(c4ccccc4)NC3=O)[C@H]2C1 | -9.84
Cc1ccccc1CN1CCN(c2ncnc3c2NC(=O)CN3)CC1 | 6.78
Cc1cccc(NC(=O)CN2C(=O)CC(C)(C)c3ccccc32)n1 | 2.2

Compound | cytotoxicity at 10 µM [%]
CCC(=O)N1CCCCC1c1nc(CN(C)C(C)=O)cc(N(C)C)n1 (stereo not given) | -3.17
CCc1nnc(Nc2cc(C)nc(C3CN(C(C)=O)CCO3)c2)s1 (stereo not given) | 4.74
Cc1nc(N)cc(C2CCN2CCC(N)=O)n1 (stereo not given) | -1.21
Cc1ccnn1CCC(=O)N1CCCC[C@]2(C)NC(=O)CCC[C@H]12 | -0.822
COCC(=O)N1C[C@@H](c2cccc(OC)c2)[C@@]2(CCCCC(=O)N2)C1 | 1.62
Nc1ccc(CC2CCCN(Cc3c[nH]cn3)C2)nn1 (stereo not given) | -0.701
C[C@]1(O)CCN(Cc2ncccc2F)C[C@@H]1Oc1cccc(F)c1 | -1.37
Cc1cccnc1Nc1nccc(C2CN(CC(N)=O)C2)n1 | -34.3
CC(=O)N1CCCC(c2ccc(N3CCOCC3)cn2)C1 (stereo not given) | -18.9
COCCC(=O)N1CCC(c2cncc(Oc3cccnc3)n2)CC1 | -9.55
CC(C)(C)C(=O)N1CCC(n2nc(-c3ccco3)ccc2=O)CC1 | -15.4
CCC(=O)N1CCCC1c1csc(Nc2cnccn2)n1 (stereo not given) | -2.8
CC(C)(C)OC(=O)N1CCN(c2nnc(Br)s2)CC1 | 10.8
O=C(O)c1cnc(OCC2CC2)c(Br)c1 | 9.38
O=C(C1CCCS1)N1CCOc2cccc(F)c21 (stereo not given) | -6.54
O=C(COC1CCCCC1)Nc1ccn(CCc2ccncc2)n1 | -3.87
CC(C)(NC(=O)c1scnc1Cl)c1ccccc1 | -10.9
O=C1COc2cc(C(=O)N3CCCC(n4ccnc4)C3)ccc2N1 (stereo not given) | 1.75
COc1ccc(C)cc1CN(CC(N)=O)C(C)C | -0.846
COC1CCN(CCNC(=O)NC(C)c2ccc(F)c(F)c2)CC1 (stereo not given) | 9.88
CC(=O)N1CCN(CCNc2snc(Cl)c2C#N)CC1 | 5.69
CC1COc2ccccc2N1C(=O)c1ccnc(-n2cncn2)c1 (stereo not given) | 12.5

Compound | cytotoxicity at 10 µM [%]
CN(Cc1cnn(C)c1)S(=O)(=O)N1CCCCCC1 | -1.43
COc1cc(CN(C)C(=O)NCc2cccnc2OC)ccc1SC | -8.82
Cc1ccc(CNC(C)c2nnc3n2CCCC3)o1 (stereo not given) | -7.17
CC(C)(O)CNC(=O)NCc1nccn1CCc1ccccc1 | 3.04
CN(C(=O)NCc1nccn1CCc1ccccc1)C1CCC1 | 1.96
CC(C)C(C)NC(=O)Nc1ccc(CS(=O)(=O)C(C)C)cc1 (stereo not given) | -1.28
O=C(C1CCCC1)N1CCCC1c1nnc2n1CCCCC2 (stereo not given) | -2.58
CC(C)C(NC(=O)c1ccccc1F)C(=O)N1CCC2(CC1)OCCO2 (stereo not given) | 7.04
O=C(Nc1cccn(Cc2ccccc2)c1=O)c1ccncc1F | 14.8
Cc1cc(CNc2ccc3nc(C)sc3c2)no1 | -5.2
Cc1cc(CNC2(c3ccccc3F)CC2)no1 | 5.71
Cc1cnn(CCCNC(=O)NCCS(=O)(=O)Nc2ccccc2)c1 | 1.07
CCNC(=O)C1CCCN(C(=O)Nc2cc(C#N)ccc2OCC)C1 (stereo not given) | -1.71
CCC(=O)NCc1cc(Br)c(OC)c(OC)c1 | -0.0582
Cc1cc(=O)n2ncnc2n1CC(O)c1cc(F)ccc1F (stereo not given) | 1.7
Cc1[nH]ccc1C(=O)Nc1cccc(CN2CCC(O)CC2)c1 | 0.149
COc1ccc(C2CCCN2S(=O)(=O)N(C)CC(C)C)cc1 (stereo not given) | -6.72
CN(C)C(=O)C1CCCN1CCCNC(=O)c1ccccc1F (stereo not given) | -20.2
CSCC(CCO)NC(=O)Nc1cccc(Br)c1 (stereo not given) | -7.69
CSCC(CCO)NC(=O)Nc1cc(Br)ccc1C (stereo not given) | -11.1
CC(C)CNC(=O)C1=NOC2(CCN(Cc3ccoc3)C2)C1 (stereo not given) | -3.42
CS(=O)(=O)NCc1cc(-c2cc(F)cc(F)c2)nc(N2CCOCC2)n1 | -9.24

Compound | cytotoxicity at 10 µM [%]
CCCc1ccc(CN2CCN(C(=O)N(C)C)[C@@H]3CS(=O)(=O)C[C@@H]32)o1 | 8.69
Cc1nn2cc(CNc3nccc(CCC(F)(F)F)n3)nc2s1 | -8.27
Cc1nc(N2CCCC(OCc3ccccn3)C2)c2c(C)noc2n1 (stereo not given) | 0.622
O=C(CCN1CCCO1)N1CCCC(CO)(CCCc2ccccc2)C1 (stereo not given) | 2.76
CCCc1ccc(CN2CCN(c3ncccn3)[C@@H]3CS(=O)(=O)C[C@@H]32)o1 | 1.66
CCCn1c(C)c(CC(=O)NCCNC(C)=O)c2c1CC(C)(C)CC2=O | 6.2
Cc1c[nH]c(C(=O)N2CCCC2c2ccc(C(=O)N3CCSCC3)s2)n1 (stereo not given) | 2.73
Cc1oc(-c2ccoc2)nc1CN1CCC[C@H]1CO | -16.5
CC(C)c1noc(CN(C)C(=O)C2COc3ccccc3C2)n1 (stereo not given) | 2.77
COc1cccc(-c2n[nH]c3c2CN(C(=O)c2ccncc2)CC3)c1 | -5.55
CCc1cnc(NCC(CC)N2CCOCC2)nc1 (stereo not given) | 12.8
COc1ccccc1S(=O)(=O)N1CCC2(CC1)OCCCC2O (stereo not given) | 0.0773
O=C(O)c1cc(-c2cn[nH]c2)cc(S(=O)(=O)N2CCSCC2)c1 | -8.26
COc1ccccc1CN(C)C(=O)c1cc(CN2CCC(O)CC2)on1 | -26.7
CN1CCCN(C[C@@H]2CN(C(=O)CCC3CCCC3)C[C@@H]2CO)CC1 | -20.6
CCN1CCn2nc(CCC(=O)N3CCCC3)cc2C1 | 0.685
Cn1cc(CN2CC[C@@H]3[C@@H](CCC(=O)N3CCc3c[nH]cn3)C2)cn1 | -9.73
CCc1nc(C)cn1C(=O)Nc1ccc(C)cc1 | -1.64
Cn1c(=O)c2cc(C(=O)NCc3ccncc3)ccc2n(C)c1=O | -11.1
CCCNC(=O)NC(=O)CNC(C)(C)c1ccc2c(c1)OCCO2 | -14.7
CN(C)c1cc(C(=O)N2CCCC2)ccn1 | -4.1
CC(C(=O)N1CCCN(Cc2cscn2)CC1)N1CCOCC1 (stereo not given) | -11.4

Compound | cytotoxicity at 10 µM [%]
Cn1cc(C#N)c(=O)n(CC(O)c2ccccc2F)c1=O (stereo not given) | -11
CCN(CC1COc2ccccc2O1)C(=O)CCn1cncn1 (stereo not given) | -9.21
Cc1nc(-c2ccsc2)ccc1C(=O)NC(C)CN1CCOCC1 (stereo not given) | -13.8
Cc1cc(C)n(CC2CCCN2Cc2cscn2)n1 (stereo not given) | -7.65
CC(C)Oc1ccc(CNC(=O)CC(F)(F)F)cc1F | -1.08
CC(C)OCCCNC(=O)c1ccc(-c2ccco2)[nH]c1=O | -4.45
O=C(NCc1cccs1)c1nc2c(o1)CN(C(=O)c1cccnc1)C2 | -6.04
c1cc(CN2CCCC3(COCCN(Cc4c[nH]nn4)C3)C2)cs1 (stereo not given) | 8.59
CN(Cc1cncnc1)[C@H]1CN(CC2CC2)[C@@H]2CCCO[C@@H]21 | -9.87
Cn1cccc1C(=O)NCc1cn2c(n1)CN(CC1CCOCC1)CC2 | 8.33
c1ccc(OC[C@]23COC[C@H]2CN(C2CCOCC2)C3)nc1 | -2.6
CN(C)CCN1CCN(Cc2cccc(C#N)c2)Cc2cccnc21 | -1.57
Fc1cccc(-c2c[nH]c(C3CCCN3)n2)c1 (stereo not given) | -5.93
CC(=O)N1CCC2(CC1)C(=O)N(CC1CCN(C)CC1)c1ccccc12 | 1.73
CNC(=O)CN1CCc2c(CNc3nccs3)n[nH]c2C1 | 3.25
CN1CC(=O)N(c2cccc(F)c2)CC12CCN(CC1CCOCC1)C2 (stereo not given) | 0.887
O=C(NCc1cccs1)[C@H]1CC[C@@H]2[C@@H](CCN2C2CCC2)O1 | -6.34
Cn1ccnc1CN1CCC2(CC1)CN(c1ccccc1)C(=O)CO2 | -0.414
CC(C)NC(=O)[C@H]1C[C@@H]2[C@@H](C1)OCCN2Cc1cnn(C)c1 | 5.68
O=C(CC1CCC2(CC1)CCN(Cc1cccnc1)CC2)N1CC=CC1 | -2.13
CCN1CCC2(CC1)CC(NCc1cccc(C)n1)c1ccccc1O2 (stereo not given) | -1.46
CN(C)C(c1ccccn1)C1CCC(CNC(=O)CC2CCCC2)CC1 (stereo not given) | 9.43
